Results reported in ChEMBL document CHEMBL1158548, “Tetrahydrochromenoimidazoles as potassium-competitive acid blockers (P-CABs): structure-activity relationship of their antisecretory properties and their affinity toward the hERG channel” (J Med Chem, 2010).

Key:
Rattus norvegicus = assay: Inhibition of pentagastrin-stimulated acid secretion in intraduodenally dosed perfused Sprague-Dawley rat Ghosh Schild model; format: functional; details: intraduodenal
hERG (KCNH2) = hERG (KCNH2) (Homo sapiens, UniProt Q12809); assay: Inhibition of human ERG expressed in CHO-K1 cells at 10 uM by whole-cell patch clamp technique; format: cell-based; details: CHO-K1 cells that express human ERG
hERG (KCNH2), sequence (Q12809 whole entry): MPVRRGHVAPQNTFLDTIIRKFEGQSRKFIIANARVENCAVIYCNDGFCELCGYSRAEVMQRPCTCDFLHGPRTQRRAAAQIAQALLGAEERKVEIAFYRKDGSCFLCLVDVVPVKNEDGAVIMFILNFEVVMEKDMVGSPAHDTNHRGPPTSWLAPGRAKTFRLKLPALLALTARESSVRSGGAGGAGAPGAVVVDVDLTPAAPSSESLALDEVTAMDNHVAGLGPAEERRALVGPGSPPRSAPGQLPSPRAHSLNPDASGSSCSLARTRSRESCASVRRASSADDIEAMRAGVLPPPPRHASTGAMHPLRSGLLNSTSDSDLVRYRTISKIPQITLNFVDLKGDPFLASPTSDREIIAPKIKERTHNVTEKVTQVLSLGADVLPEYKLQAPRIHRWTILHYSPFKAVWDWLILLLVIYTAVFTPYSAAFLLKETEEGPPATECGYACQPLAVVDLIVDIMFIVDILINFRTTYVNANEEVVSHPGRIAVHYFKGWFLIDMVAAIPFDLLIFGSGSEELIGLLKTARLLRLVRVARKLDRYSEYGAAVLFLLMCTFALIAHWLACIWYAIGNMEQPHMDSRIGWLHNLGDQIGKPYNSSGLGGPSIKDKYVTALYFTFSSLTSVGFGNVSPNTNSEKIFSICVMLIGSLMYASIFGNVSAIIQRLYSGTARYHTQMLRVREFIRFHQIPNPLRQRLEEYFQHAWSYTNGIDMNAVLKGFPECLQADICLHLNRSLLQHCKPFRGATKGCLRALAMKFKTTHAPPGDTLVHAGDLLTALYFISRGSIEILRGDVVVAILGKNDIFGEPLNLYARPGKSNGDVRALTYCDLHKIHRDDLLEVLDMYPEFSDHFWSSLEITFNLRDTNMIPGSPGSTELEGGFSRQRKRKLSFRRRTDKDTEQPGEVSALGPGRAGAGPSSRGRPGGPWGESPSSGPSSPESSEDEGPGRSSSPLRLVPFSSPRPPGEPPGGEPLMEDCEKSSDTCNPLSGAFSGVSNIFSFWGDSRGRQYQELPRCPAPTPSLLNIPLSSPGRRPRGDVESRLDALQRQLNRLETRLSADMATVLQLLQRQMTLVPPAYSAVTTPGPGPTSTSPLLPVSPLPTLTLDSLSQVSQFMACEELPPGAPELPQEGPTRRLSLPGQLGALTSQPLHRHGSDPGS
Outline: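 CHO-K1 cells stably transfected with hERG; whole-cell patch clamp recording of tail currents with test compound at 10 μM, three cells per compound; relative block of tail current amplitude given as arithmetic mean.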

[1] = Inhibition of H+/K+ ATPase in hog gastric mucosa by malachite green based competitive binding assay; format: tissue-based, Sus scrofa
Outline: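 Hog gastric mucosa H+/K+-ATPase, isolated enzyme; competitive binding assay run at pH 7.4; pIC50 reported as geometric mean of 4-5 measurements.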

[2] = Partition coefficient, log D by HPLC; format: physicochemical; details: octanol/water
Outline: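 logD by reversed-phase HPLC at 37 °C, calibrated with seven reference substances of known logD.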

Gastric gland = assay: Inhibition of acid secretion in New Zealand White rabbit intact gastric glands assessed as [14C]dimethylaminopyridine accumulation by radioactivity; format: functional, tissue-based; details: Oryctolagus cuniculus
Outline: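 Gastric glands isolated intact from New Zealand rabbits; cellular activity read as reduced accumulation of the weak base 14C-dimethylaminopyridine; pIC50 given as geometric mean of 4-5 determinations.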

[3] = Dissociation constant, pKa at pH 2.0 to 11.0 by potentiometric cosolvent titration; format: physicochemical

SMILES | ED50 (Rattus norvegicus) [µmol/kg] | inhibition at 10 µM (hERG (KCNH2)) [%] | pIC50 [1] | logD [2] | IC50 (Gastric gland) [nM] | pKa [3] | pKa ([3]; read-out: pKa)
Cc1ccccc1[C@@H]1CCc2c(C(=O)N3CCOCC3)cc3c(nc(C)n3C)c2O1 | 1 | 4 | 4.8 | 2.8 | 5010 | – | –
CCCOC1CN(C(=O)c2cc3c(nc(C)n3C)c3c2CC[C@@H](c2ccccc2C)O3)C1 | 0.2 | 94 | 4.9 | 3.3 | 1260 | 5.62 | –
Cc1ccccc1[C@@H]1CCc2c(C(=O)N3CCCC3)cc3c(nc(C)n3C)c2O1 | 0.7 | 43 | 5.4 | 3.1 | 794 | 5.7 | –
Cc1nc2c3c(c(C(=O)N(C)C)cc2n1C)CC[C@@H](c1ccccc1)O3 | 0.26 | 28 | 5.3 | 2.5 | 3160 | – | –
CON(C)C(=O)c1cc2c(nc(C)n2C)c2c1CC[C@@H](c1ccccc1C)O2 | 0.15 | 13 | 5.4 | 2.9 | 1260 | 5.49 | –
Cc1ccccc1[C@@H]1CCc2c(C(=O)NCC[S+](C)[O-])cc3c(nc(C)n3C)c2O1 (stereo partly drawn) | 1.4 | 6 | 4.6 | – | – | – | –
COCc1cc2c(nc(C)n2C)c2c1CC[C@@H](c1ccccc1C)O2 | 0.5 | 34 | 5.1 | 3.4 | 1000 | 6.24 | –
Cc1ccccc1[C@@H]1CCc2c(C(=O)N(C)C)cc3c(nc(CO)n3C)c2O1 | 1 | 12 | – | 2.5 | 1170 | – | –
Cc1ccccc1[C@@H]1CCc2c(C(=O)N3CC(F)C3)cc3c(nc(C)n3C)c2O1 | 0.3 | 28 | 5 | 3 | 1000 | 5.54 | –
Cc1ccccc1[C@@H]1CCc2c(C(N)=O)cc3c(nc(C)n3C)c2O1 | 2 | 14 | 4.8 | 2.5 | 5010 | – | –
Cc1ccccc1[C@@H]1CCc2c(C(=O)NC3CC3)cc3c(nc(C)n3C)c2O1 | 0.3 | 43 | 4.9 | 3 | 794 | 5.68 | –
Cc1nc2c3c(c(C(=O)N(C)C)cc2n1C)CC[C@@H](c1cccs1)O3 | 2 | 9 | 5 | 2.4 | 50100 | – | –
Cc1ccccc1[C@@H]1CCc2c(C(=O)NCC3CCCCO3)cc3c(nc(C)n3C)c2O1 (stereo partly drawn) | 1.2 | 54 | < 5 | 3.3 | 6310 | – | –
Cc1ccccc1[C@@H]1CCc2c(C(=O)N3CCC3)cc3c(nc(C)n3C)c2O1 | 0.3 | 14 | 5.5 | 2.8 | 794 | – | –
Cc1ccccc1[C@@H]1CCc2c(C(=O)NCC#N)cc3c(nc(C)n3C)c2O1 | 3 | 18 | 4.7 | 2.9 | 12600 | – | –
Cc1nc2c3c(c(C(=O)N4CCC4)cc2n1C)CC[C@@H](c1ccc(Cl)cc1)O3 | 0.16 | 84 | 5.3 | 3 | 1260 | – | –
CONC(=O)c1cc2c(nc(C)n2C)c2c1CC[C@@H](c1ccccc1C)O2 | 1.8 | 13 | 4.6 | 2.6 | 10000 | – | –

SMILES | ED50 (Rattus norvegicus) [µmol/kg] | inhibition at 10 µM (hERG (KCNH2)) [%] | pIC50 [1] | logD [2] | IC50 (Gastric gland) [nM] | pKa [3] | pKa ([3]; read-out: pKa)
Cc1ccccc1[C@@H]1CCc2c(C(=O)NC(C)C)cc3c(nc(C)n3C)c2O1 | 0.45 | 30 | 4.7 | 3.1 | 631 | – | –
Cc1ccccc1[C@@H]1CCc2c(C(=O)NC3COC3)cc3c(nc(C)n3C)c2O1 | 2 | 49 | 4.6 | 2.6 | 10000 | – | –
Cc1nc2c3c(c(C(=O)N(C)C)cc2n1C)CC[C@@H](c1ccc(F)cc1Cl)O3 | 0.1 | 33 | 5.4 | 3 | 794 | – | –
CNC(=O)c1cc2c(nc(C)n2C)c2c1CC[C@@H](c1ccc(Cl)cc1)O2 | 0.3 | 68 | < 5 | 2.9 | 2000 | – | –
COCCNC(=O)c1cc2c(nc(C)n2C)c2c1CC[C@@H](c1ccccc1C)O2 | 0.8 | 55 | 4.9 | 2.8 | 3160 | – | –
Cc1nc2c3c(c(C(=O)N4CCC4)cc2n1C)CC[C@@H](c1ccccc1)O3 | 0.3 | 18 | 4.9 | 2.6 | 2510 | – | –
Cc1ccccc1[C@@H]1CCc2c(C(=O)N3CC(CO)C3)cc3c(nc(C)n3C)c2O1 | 1.4 | 2 | 5 | 2.4 | 63100 | – | –
CNC(=O)c1cc2c(nc(C)n2C)c2c1CC[C@@H](c1ccccc1)O2 | 0.5 | 26 | 4.8 | 2.4 | 6310 | – | –
COC1(C)CN(C(=O)c2cc3c(nc(C)n3C)c3c2CC[C@@H](c2ccccc2C)O3)C1 | 1 | 20 | 4.3 | – | 3160 | – | –
CSCCNC(=O)c1cc2c(nc(C)n2C)c2c1CC[C@@H](c1ccccc1C)O2 | 1 | 73 | 4.8 | 3.2 | 1260 | – | –
COCc1nc2c3c(c(C(=O)N(C)C)cc2n1C)CC[C@@H](c1ccccc1C)O3 | 3 | 7 | 4.57 | 2.9 | 45700 | – | –
COCCN(C)C(=O)c1cc2c(nc(C)n2C)c2c1CC[C@@H](c1ccccc1C)O2 | 1.2 | 8 | 4.9 | 2.9 | 3160 | – | –
Cc1ccccc1[C@@H]1CCc2c(C(=O)N(C)C)cn3c(C)c(C)nc3c2O1 | – | – | – | – | – | – | 7.15
Cc1ccccc1[C@@H]1CCc2c(C(=O)NCC3CCCO3)cc3c(nc(C)n3C)c2O1 (stereo partly drawn) | 1 | 75 | 4.3 | 3 | 3160 | – | –
CCOC1CN(C(=O)c2cc3c(nc(C)n3C)c3c2CC[C@@H](c2ccccc2C)O3)C1 | 0.4 | 70 | 4.5 | 3 | 794 | – | –
Cc1ccccc1[C@@H]1CCc2c(C(=O)N3CC(O)C3)cc3c(nc(C)n3C)c2O1 | 1.2 | 11 | 5 | 2.4 | 39800 | – | –
Cc1cc(F)ccc1[C@@H]1CCc2c(C(=O)N(C)C)cc3c(nc(C)n3C)c2O1 | < 0.3 | 19 | 5.6 | 2.9 | 501 | – | –
